Test results as given in ChEMBL document CHEMBL4145593, “Discovery of Orally Bioavailable Selective Inhibitors of the Sodium-Phosphate Cotransporter NaPi2a (SLC34A1)” (ACS Med Chem Lett, 2018).

Columns and labels:
[1] = AUC (0 to 24 hrs) in C57BL6 mouse at 50 mg/kg, po; type: ADME, organism-based; parameters: dose 50 mg/kg, time < 24 hr, route oral; conditions: in vivo
In short: (§1)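 Oral dosing at 5 or 50 mg/kg as a suspension in 0.5% methylcellulose (10 mL/kg). Values are the arithmetic mean of n = 2 animals.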

[2] = Oral bioavailability in Wistar Han rat at 50 mg/kg; type: ADME, organism-based; conditions: in vivo; in short: as §1

Cc1[nH]c2c(N3CCO[C@H](CO)C3)c(C#N)c(C(F)(F)F)nc2c1Cl
AUC(0-t) at 24 h [1]: 92000 ng·h/mL | bioavailability [2]: 140%
